Reference: article PMC4577306 (Biochimica et biophysica acta, 2015)
No end group written: not given here.

Legend:
[1] = target: human RIIα (Homo sapiens, UniProt P13861); test: SPR kinetics of RIIα on immobilized neurochondrin peptides; assay type: binding; conditions: for kon: read-out: ka (apparent association rate constant)
Method in brief: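 Human RIIα purified by cAMP affinity chromatography. Test peptides dissolved in DMSO, amine-coupled to CM5 chips after 10 min NHS/EDC activation to about 1 RU, then blocked with 1 M ethanolamine-HCl pH 8.5, at 5 μL/min and 25 °C. Activated/deactivated reference flow cell. Running buffer 100 mM Tris, 150 mM NaCl, 0.005% Tween 20, pH 7.4, 25 °C. Surfaces regenerated with SDS, 4 M guanidinium-HCl and 1 M NaCl buffer.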

[2] = target: neurochondrin peptide I (human); test: SPR
[3] = target: neurochondrin peptide II (human); test: SPR

Chain of human RIIα (P13861 whole entry): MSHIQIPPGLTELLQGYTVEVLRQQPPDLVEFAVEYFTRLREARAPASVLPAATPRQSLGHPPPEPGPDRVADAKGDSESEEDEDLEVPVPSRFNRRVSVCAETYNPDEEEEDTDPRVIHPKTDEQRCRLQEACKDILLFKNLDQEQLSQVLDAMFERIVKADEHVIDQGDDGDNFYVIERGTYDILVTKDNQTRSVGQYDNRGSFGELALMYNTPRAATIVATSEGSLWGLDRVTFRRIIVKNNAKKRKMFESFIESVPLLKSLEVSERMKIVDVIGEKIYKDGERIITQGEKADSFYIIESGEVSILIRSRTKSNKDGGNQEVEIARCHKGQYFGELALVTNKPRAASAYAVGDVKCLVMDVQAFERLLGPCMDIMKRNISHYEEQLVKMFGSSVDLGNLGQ

| Kd [1] | kon [1] | Kd [2] | Kd [3] | Substance |
| --- | --- | --- | --- | --- |
| 9.6 ± 4.8 nM | 110000 ± 5e+09 M⁻¹ s⁻¹ |  |  | KLSSWQRNPALKLAARLAHA-NH2 [peptide II] |
|  |  | 9.3 nM | 9.6 nM | human RIIα subunit of cAMP-dependent protein kinase (PKA) (from UniProt P13861 1-404) (natural protein) |
| 9.3 ± 3.1 nM | 120000 ± 1e+09 M⁻¹ s⁻¹ |  |  | YAGDIDAKTRRRIFDAVGFTF-NH2 [peptide I] |
